Assays:
Assay type in all cases: functional
[1] = tested on: RPMI-8226; test: Growth inhibition of human RPMI8226 cells at 10 uM after 48 hrs by SRB assay; conditions: RPMI-8226, 48 h, read-out: GI
Method in brief: (§1)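 NCI-60 primary one-dose screen run at the US NCI, with human tumour lines from nine cancer types. Compound added once at 10^-5 M, followed by 48 h incubation. End point was sulforhodamine B protein staining read spectrophotometrically. Result given as percent growth of treated cells against untreated controls, reported as % growth inhibition.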

[2] = tested on: HT-29; test: Growth inhibition of human HT-29 cells at 10 uM after 48 hrs by SRB assay; conditions: HT-29, 48 h, read-out: GI; method in brief: as §1
[3] = tested on: HCT-116; test: Growth inhibition of human HCT116 cells at 10 uM after 48 hrs by SRB assay; conditions: HCT-116, 48 h, read-out: GI; method in brief: as §1
[4] = tested on: SR; test: Growth inhibition of human SR cells at 10 uM after 48 hrs by SRB assay; conditions: read-out: GI; method in brief: as §1
[5] = tested on: SW-620; test: Growth inhibition of human SW620 cells at 10 uM after 48 hrs by SRB assay; conditions: SW-620, 48 h, read-out: GI; method in brief: as §1
[6] = tested on: SK-OV-3; test: Growth inhibition of human SKOV3 cells at 10 uM after 48 hrs by SRB assay; conditions: SK-OV-3, 48 h, read-out: GI; method in brief: as §1
[7] = Growth inhibition of human SF539 cells at 10 uM after 48 hrs by SRB assay; conditions: SF-539, 48 h, read-out: GI; method in brief: as §1
[8] = Growth inhibition of human HCT15 cells at 10 uM after 48 hrs by SRB assay; conditions: HCT-15, 48 h, read-out: GI; method in brief: as §1
[9] = tested on: A498; test: Growth inhibition of human A498 cells at 10 uM after 48 hrs by SRB assay; conditions: A498, 48 h, read-out: GI
Method in brief: (§2)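 NCI primary one-dose screen. A single concentration of 10^-5 M was added to the cell culture, followed by 48 h incubation and an SRB protein-dye endpoint read spectrophotometrically. Results are growth percentage relative to untreated control cells, reported as % growth inhibition.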

[10] = Growth inhibition of human BT549 cells at 10 uM after 48 hrs by SRB assay; conditions: BT-549, 48 h, read-out: GI; method in brief: as §2
[11] = tested on: SNB-19; test: Growth inhibition of human SNB19 cells at 10 uM after 48 hrs by SRB assay; conditions: SNB-19, 48 h, read-out: GI; method in brief: as §1
[12] = tested on: U-251; test: Growth inhibition of human U251 cells at 10 uM after 48 hrs by SRB assay; conditions: U-251, 48 h, read-out: GI; method in brief: as §1
[13] = tested on: SF-268; test: Growth inhibition of human SF268 cells at 10 uM after 48 hrs by SRB assay; conditions: SF-268, 48 h, read-out: GI; method in brief: as §1
[14] = Growth inhibition of human UO31 cells at 10 uM after 48 hrs by SRB assay; conditions: UO-31, 48 h, read-out: GI; method in brief: as §1
[15] = tested on: NCI-H23; test: Growth inhibition of human NCI-H23 cells at 10 uM after 48 hrs by SRB assay; conditions: NCI-H23, 48 h, read-out: GI; method in brief: as §1
[16] = tested on: TK-10; test: Growth inhibition of human TK10 cells at 10 uM after 48 hrs by SRB assay; conditions: TK-10, 48 h, read-out: GI; method in brief: as §1
[17] = Growth inhibition of human MOLT4 cells at 10 uM after 48 hrs by SRB assay; conditions: MOLT-4, 48 h, read-out: GI; method in brief: as §1
[18] = tested on: MDA-MB-468; test: Growth inhibition of human MDA-MB-468 cells assessed as cell growth at 10 uM after 48 hrs by SRB assay; conditions: MDA-MB-468, 48 h, read-out: GI; method in brief: as §1
[19] = Growth inhibition of human NCI-ADR-RES cells at 10 uM after 48 hrs by SRB assay; conditions: read-out: GI; method in brief: as §1
[20] = tested on: HL-60(TB); test: Growth inhibition of human HL-60(TB) cells at 10 uM after 48 hrs by SRB assay; conditions: HL-60, 48 h, read-out: GI
Method in brief: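 NCI 60-cell-line primary screen: compound added at single concentration 10^-5 M, cultures incubated 48 h; end point by sulforhodamine B protein staining read spectrophotometrically; result given as growth percentage of treated versus untreated control cells, reported as % growth inhibition.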

[21] = tested on: 786-0; test: Growth inhibition of human 786-0 cells at 10 uM after 48 hrs by SRB assay; conditions: 786-0, 48 h, read-out: GI; method in brief: as §2
[22] = Growth inhibition of human UACC257 cells at 10 uM after 48 hrs by SRB assay; conditions: UACC-257, 48 h, read-out: GI; method in brief: as §1
[23] = tested on: SNB-75; test: Growth inhibition of human SNB75 cells at 10 uM after 48 hrs by SRB assay; conditions: SNB-75, 48 h, read-out: GI; method in brief: as §1
[24] = tested on: M14; test: Growth inhibition of human M14 cells at 10 uM after 48 hrs by SRB assay; conditions: M14, 48 h, read-out: GI; method in brief: as §1
[25] = tested on: HOP-62; test: Growth inhibition of human HOP62 cells at 10 uM after 48 hrs by SRB assay; conditions: HOP-62, 48 h, read-out: GI; method in brief: as §1
[26] = tested on: SN12C; test: Growth inhibition of human SN12C cells at 10 uM after 48 hrs by SRB assay; conditions: read-out: GI; method in brief: as §1
[27] = Growth inhibition of human OVCAR8 cells at 10 uM after 48 hrs by SRB assay; conditions: OVCAR-8, 48 h, read-out: GI; method in brief: as §1
[28] = tested on: NCI-H460; test: Growth inhibition of human NCI-H460 cells at 10 uM after 48 hrs by SRB assay; conditions: NCI-H460, 48 h, read-out: GI; method in brief: as §1
[29] = tested on: MCF7; test: Growth inhibition of human MCF7 cells at 10 uM after 48 hrs by SRB assay; conditions: MCF7, 48 h, read-out: GI; method in brief: as §1
[30] = Growth inhibition of human HCC2998 cells at 10 uM after 48 hrs by SRB assay; conditions: HCC 2998, 48 h, read-out: GI; method in brief: as §1
[31] = tested on: CAKI-1; test: Growth inhibition of human CAKI-1 cells at 10 uM after 48 hrs by SRB assay; conditions: CAKI-1, 48 h, read-out: GI; method in brief: as §2
[32] = tested on: SK-MEL-28; test: Growth inhibition of human SK-MEL-28 cells at 10 uM after 48 hrs by SRB assay; conditions: SK-MEL-28, 48 h, read-out: GI; method in brief: as §1
[33] = tested on: NCI-H522; test: Growth inhibition of human NCI-H522 cells at 10 uM after 48 hrs by SRB assay; conditions: NCI-H522, 48 h, read-out: GI; method in brief: as §1
[34] = Growth inhibition of human HOP92 cells at 10 uM after 48 hrs by SRB assay; conditions: HOP-92, 48 h, read-out: GI; method in brief: as §1
[35] = tested on: K562; test: Growth inhibition of human K562 cells at 10 uM after 48 hrs by SRB assay; conditions: K562, 48 h, read-out: GI; method in brief: as §1
[36] = tested on: COLO 205; test: Growth inhibition of human COLO205 cells at 10 uM after 48 hrs by SRB assay; conditions: COLO 205, 48 h, read-out: GI; method in brief: as §2
[37] = Growth inhibition of human LOXIMVI cells at 10 uM after 48 hrs by SRB assay; conditions: LOX IMVI, read-out: GI; method in brief: as §1

Row | SMILES | inhibition of growth at 10 µM [1] [%] | inhibition of growth at 10 µM [2] [%] | inhibition of growth at 10 µM [3] [%] | inhibition of growth at 10 µM [4] [%] | inhibition of growth at 10 µM [5] [%] | inhibition of growth at 10 µM [6] [%] | inhibition of growth at 10 µM [7] [%] | inhibition of growth at 10 µM [8] [%] | inhibition of growth at 10 µM [9] [%] | inhibition of growth at 10 µM [10] [%] | inhibition of growth at 10 µM [11] [%] | inhibition of growth at 10 µM [12] [%] | inhibition of growth at 10 µM [13] [%] | inhibition of growth at 10 µM [14] [%] | inhibition of growth at 10 µM [15] [%] | inhibition of growth at 10 µM [16] [%] | inhibition of growth at 10 µM [17] [%] | inhibition of growth at 10 µM [18] [%] | inhibition of growth at 10 µM [19] [%] | inhibition of growth at 10 µM [20] [%] | other results
1 | Cc1ccc(C(=O)Nc2ccc(Cl)cc2C(=O)NCc2ccccc2)cc1 | 23 | 77 | 11 | 63 | 42 | < 10 | 16 | 43 | 21 | < 10 | < 10 | 19 | < 10 | 24 | < 10 | < 10 | 49 | 17 | 28 | 49 | inhibition of growth at 10 µM [21]: < 10%; inhibition of growth at 10 µM [22]: 15%; inhibition of growth at 10 µM [23]: 33%; inhibition of growth at 10 µM [24]: 26%; inhibition of growth at 10 µM [25]: 12%; inhibition of growth at 10 µM [26]: < 10%; inhibition of growth at 10 µM [27]: 13%; inhibition of growth at 10 µM [28]: < 10%; inhibition of growth at 10 µM [29]: 47%; inhibition of growth at 10 µM [30]: 14%; inhibition of growth at 10 µM [31]: 23%; inhibition of growth at 10 µM [32]: 17%; inhibition of growth at 10 µM [33]: 47%; inhibition of growth at 10 µM [34]: < 10%; inhibition of growth at 10 µM [35]: 70%; inhibition of growth at 10 µM [36]: < 10%; inhibition of growth at 10 µM [37]: 21%
2 | Cc1ccc(C2=Nc3ccc(Cl)cc3C3=NNCC(=O)NN23)cc1 | < 10 | < 10 | < 10 | < 10 | < 10 | < 10 | < 10 | < 10 | 34 | < 10 | < 10 | < 10 | < 10 | 18 | < 10 | < 10 | < 10 | 11 | < 10 | < 10 | inhibition of growth at 10 µM [21]: < 10%; inhibition of growth at 10 µM [22]: < 10%; inhibition of growth at 10 µM [23]: < 10%; inhibition of growth at 10 µM [24]: < 10%; inhibition of growth at 10 µM [25]: < 10%; inhibition of growth at 10 µM [26]: < 10%; inhibition of growth at 10 µM [27]: < 10%; inhibition of growth at 10 µM [28]: < 10%; inhibition of growth at 10 µM [29]: < 10%; inhibition of growth at 10 µM [30]: < 10%; inhibition of growth at 10 µM [31]: 14%; inhibition of growth at 10 µM [32]: < 10%; inhibition of growth at 10 µM [33]: < 10%; inhibition of growth at 10 µM [34]: < 10%; inhibition of growth at 10 µM [35]: < 10%; inhibition of growth at 10 µM [36]: < 10%; inhibition of growth at 10 µM [37]: < 10%
3 | Cc1ccc(-c2nc3ccc(Cl)cc3c3nnnn23)cc1 | < 10 | < 10 | < 10 | < 10 | 17 | 12 | 18 | < 10 | 11 | < 10 | 11 | < 10 | < 10 | 24 | < 10 | < 10 | < 10 | < 10 | < 10 | < 10 | inhibition of growth at 10 µM [21]: < 10%; inhibition of growth at 10 µM [22]: < 10%; inhibition of growth at 10 µM [23]: < 10%; inhibition of growth at 10 µM [24]: < 10%; inhibition of growth at 10 µM [25]: 51%; inhibition of growth at 10 µM [26]: 16%; inhibition of growth at 10 µM [27]: < 10%; inhibition of growth at 10 µM [28]: < 10%; inhibition of growth at 10 µM [29]: < 10%; inhibition of growth at 10 µM [30]: < 10%; inhibition of growth at 10 µM [31]: 25%; inhibition of growth at 10 µM [32]: < 10%; inhibition of growth at 10 µM [33]: 21%; inhibition of growth at 10 µM [34]: < 10%; inhibition of growth at 10 µM [35]: 11%; inhibition of growth at 10 µM [36]: < 10%; inhibition of growth at 10 µM [37]: < 10%

From ChEMBL document CHEMBL3259728, “Design, synthesis and biological evaluation of some novel substituted quinazolines as antitumor agents” (2014)
